Measurements published in ChEMBL document CHEMBL3272219, “Chemistry and antibacterial activity of nitrobenzofurans” (J Med Chem, 1976).
Converted amounts (≈) assume the structure as drawn. Values belong to the compound of their own block, whether it stands above or below them. The source made the active and inactive calls. The calls are words filed in the database; no cut-off is given here.

Legend:
Escherichia coli [1] = experiment: Antibacterial activity against Escherichia coli B cultured in Jensen's minimal media assessed as growth inhibition by turbidimetric analysis; assay type: functional, organism-based
Procedure, shortened: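 E. coli B, grown overnight in Jensen's minimal medium, was subcultured at 37° with shaking to 70% T. 1 ml of culture was added to 8 ml Jensen's broth (pH 7) plus 1 ml compound in 10% Me2SO. Five concentrations (dilution series 1–0.1) and a 1% Me2SO control were run. Turbidity was monitored with agitation. Log A vs time gave % inhibition, and IC50 came from log concentration–probability plots.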

[2] = Ratio of antibacterial activity against Escherichia coli B cultured in Jensen's minimal media to antibacterial activity against Escherichia coli Br cultured in Penassay broth; assay type: functional
[3] = Stability of the compound in aqueous solution; assay type: physicochemical; conditions: buffer
Procedure, shortened: (§1)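 Solvolysis was run at 37 ± 0.5° in Jensen's minimal medium at pH 7.0 with 5% Me2SO final, starting from 0.7–2.0 × 10^-4 M compound. Absorbance was followed at a preselected wavelength. Benzofuran concentration was calculated every half hour from substrate and product extinction coefficients. Data were fitted to a first-order rate law, with a 95% confidence range on the rate constant.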

[4] = Half life of the compound in 5% Me2SO-Jensen's minimal media at 0.7 to 2 X 10^-4 M at pH 7 by spectrophotometric analysis; assay type: physicochemical; procedure, shortened: as §1
Escherichia coli [5] = experiment: Antibacterial activity against Escherichia coli B cultured in Jensen's minimal media assessed as growth inhibition by turbidimetric analysis in presence of vitamin-free casamino acids and tryptophan; assay type: functional, organism-based
Procedure, shortened: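 Same minimal-medium turbidity assay with E. coli B: a 70% T culture was mixed with compound in Me2SO in Jensen's broth (pH 7) and read with agitation. Vitamin-free casamino acids (1.2 g/l) and tryptophan (200 mg/l) were added to the minimal broth.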

Escherichia coli [6] = experiment: Antibacterial activity against Escherichia coli B cultured in Jensen's minimal media assessed as growth inhibition at < 2 X 10^-5 M by turbidimetric analysis; assay type: functional, organism-based
Enterococcus faecalis = experiment: Antibacterial activity against Streptococcus faecalis after 6 hrs by turbidimetric analysis; assay type: functional
Procedure, shortened: (§2)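 Overnight Penassay broth culture adjusted to 60% transmittance, diluted 10 ml into 900 ml broth; 4.5 ml inoculum added to 0.5 ml compound in 10% Me2SO. Nine-step dilution series (1 to 0.031), four replicates each, with positive and negative controls. Incubation at 37°, stationary except P. aeruginosa. Turbidity read at 660 nm after 6 hr. MIC taken as the lowest concentration giving >90% T.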

Escherichia coli [7] = experiment: Antibacterial activity against Escherichia coli B after 6 hrs by turbidimetric analysis; assay type: functional; procedure, shortened: as §2
Proteus mirabilis = experiment: Antibacterial activity against Proteus mirabilis after 6 hrs by turbidimetric analysis; assay type: functional; procedure, shortened: as §2
Pseudomonas aeruginosa = experiment: Antibacterial activity against Pseudomonas aeruginosa after 6 hrs by turbidimetric analysis; assay type: functional; procedure, shortened: as §2
Providencia rettgeri = experiment: Antibacterial activity against Proteus rettgeri after 6 hrs by turbidimetric analysis; assay type: functional; procedure, shortened: as §2
Klebsiella pneumoniae [8] = experiment: Antibacterial activity against Klebsiella pneumoniae after 6 hrs by turbidimetric analysis; assay type: functional; procedure, shortened: as §2
Escherichia coli [9] = experiment: Antibacterial activity against Escherichia coli Br after 6 hrs by turbidimetric analysis; assay type: functional; procedure, shortened: as §2
Escherichia coli [10] = experiment: Antibacterial activity against Escherichia coli Br cultured in Penassay broth assessed as effect on lag time after 9 hrs by turbidimetric analysis; assay type: functional, organism-based
Procedure, shortened: (§3)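 Cultures in Penassay broth at 37° with compound added from 10% Me2SO and monitored at 660 nm every 20 min for 9 hr after inoculation. For each concentration, the log A660 vs time plot was extrapolated to A = 0.05. Time from inoculation to that point was taken as the lag time, which was then plotted against concentration.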

Escherichia coli [11] = experiment: Antibacterial activity against nitrofuran reductase-deficient Escherichia coli Br 207 after 6 hrs by turbidimetric analysis; assay type: functional; conditions: Br 207, 6 h; procedure, shortened: as §2
Staphylococcus aureus [12] = experiment: Antibacterial activity against Staphylococcus aureus after 6 hrs by turbidimetric analysis; assay type: functional; procedure, shortened: as §2
[13] = Half life of the compound in 20% Me2SO-Jensen's minimal media at 0.7 to 2 X 10^-4 M at pH 6 by spectrophotometric analysis; assay type: physicochemical
[14] = Half life of the compound in 5% Me2SO-Jensen's minimal media at 0.7 to 2 X 10^-4 M at pH 6 by spectrophotometric analysis; assay type: physicochemical
Escherichia coli [15] = experiment: Antibacterial activity against Escherichia coli Br cultured in Penassay broth assessed as time required for growth suppression at 4.4 X 10^-5 M compound added in early log phase of growth by turbidimetric analysis; assay type: functional
Escherichia coli [16] = experiment: Antibacterial activity against Escherichia coli Br assessed as decrease in viability at 7.7 X 10^-5 M after 2 hrs; assay type: functional, organism-based
[17] = Half life of the compound in 10% Me2SO-Jensen's minimal media at 0.7 to 2 X 10^-4 M at pH 6 by spectrophotometric analysis; assay type: physicochemical
[18] = Half life of the compound in 40% Me2SO-Jensen's minimal media at 0.7 to 2 X 10^-4 M at pH 6 by spectrophotometric analysis; assay type: physicochemical
Staphylococcus aureus [19] = experiment: Antibacterial activity against Staphylococcus aureus cultured in Penassay broth assessed as effect on lag time after 9 hrs by turbidimetric analysis; assay type: functional, organism-based; procedure, shortened: as §3
Escherichia coli [20] = experiment: Antibacterial activity against Escherichia coli Br cultured in Penassay broth assessed as time required for growth suppression at 4.4 X 10^-5 M compound added in late log phase of growth by turbidimetric analysis; assay type: functional
Klebsiella pneumoniae [21] = experiment: Antibacterial activity against Klebsiella pneumoniae cultured in Penassay broth assessed as effect on lag time after 9 hrs by turbidimetric analysis; assay type: functional, organism-based; procedure, shortened: as §3

Structure (SMILES): Cc1cc2cccc(N)c2o1
- growth inhibition (GI) (Escherichia coli [1]): inactive

Structure (SMILES): Cc1cc2cccc([N+](=O)[O-])c2o1
- growth inhibition (GI) (Escherichia coli [1]): inactive

Structure (SMILES): Cc1oc2c([N+](=O)[O-])cccc2c1Br
- growth inhibition (GI) (Escherichia coli [1]): inactive

- Stability [3]: Unstable
- half-life [4]: 115 min
Structure (SMILES): Cc1oc2c(C(N)=O)cccc2c1[N+](=O)[O-]
- Ratio [2]: >10

- Stability [3]: Unstable
- half-life [4]: 200 min
Structure (SMILES): Cc1oc2ccccc2c1[N+](=O)[O-]
- Ratio [2]: >10

- Stability [3]: Unstable
- half-life [4]: 88.8 min
Structure (SMILES): Cc1oc2c(C(F)(F)F)cccc2c1[N+](=O)[O-]
- Ratio [2]: >10

Structure (SMILES): Cc1oc2ccc([N+](=O)[O-])cc2c1[N+](=O)[O-]
- Ratio [2]: >10
- Stability [3]: Unstable
- half-life [4]: 53.4 min

Structure (SMILES): Cc1cc2cccc(Br)c2o1
- growth inhibition (GI) (Escherichia coli [1]): inactive

Structure (SMILES): Cc1oc2c([N+](=O)[O-])cccc2c1C(=O)O
- growth inhibition (GI) (Escherichia coli [1]): inactive

Structure (SMILES): Cc1oc2c([N+](=O)[O-])cccc2c1C(N)=O
- growth inhibition (GI) (Escherichia coli [1]): inactive

- Stability [3]: Unstable
- half-life [4]: 173 min
Structure (SMILES): Cc1oc2c(NC(=O)C(F)(F)F)cccc2c1[N+](=O)[O-]
- growth inhibition (GI) (Escherichia coli [5]): inactive
- growth inhibition (GI) (Escherichia coli [6]): inactive

- Stability [3]: Unstable
Structure (SMILES): Cc1oc2c(Br)cccc2c1[N+](=O)[O-]
- Ratio [2]: >10

- MIC (Enterococcus faecalis): 50 µg/mL (≈ 252 µM)
- MIC (Escherichia coli [7]): 5 µg/mL (≈ 25.2 µM)
- MIC (Proteus mirabilis): 50 µg/mL (≈ 252 µM)
- MIC (Pseudomonas aeruginosa): > 100 µg/mL
- MIC (Providencia rettgeri): > 100 µg/mL
- MIC (Klebsiella pneumoniae [8]): 10 µg/mL (≈ 50.5 µM)
- MIC (Escherichia coli [9]): 5 µg/mL (≈ 25.2 µM)
- MIC (Escherichia coli [11]): 18.7 µg/mL (≈ 94.4 µM)
- MIC (Staphylococcus aureus [12]): 5 µg/mL (≈ 25.2 µM)
Structure (SMILES): NC(=O)N/N=C/c1ccc([N+](=O)[O-])o1 [NITROFURAZONE]
- Activity (Escherichia coli [10]): inactive

Structure (SMILES): Cc1oc2c([N+](=O)[O-])cccc2c1C#N
- growth inhibition (GI) (Escherichia coli [1]): inactive

Structure (SMILES): Cc1oc2c([N+](=O)[O-])cccc2c1[N+](=O)[O-]
- MIC (Enterococcus faecalis): 3.75 µg/mL (≈ 16.9 µM)
- half-life [13]: 107 min
- MIC (Escherichia coli [7]): 1.87 µg/mL (≈ 8.42 µM)
- MIC (Proteus mirabilis): 6.25 µg/mL (≈ 28.1 µM)
- half-life [14]: 126 min
- Time (Escherichia coli [15]): 6 h
- Activity (Escherichia coli [16]): inactive
- Ratio [2]: >10
- MIC (Pseudomonas aeruginosa): > 10 µg/mL
- Stability [3]: Unstable
- MIC (Providencia rettgeri): 7.5 µg/mL (≈ 33.8 µM)
- half-life [17]: 117 min
- half-life [18]: 90.6 min
- MIC (Klebsiella pneumoniae [8]): 5 µg/mL (≈ 22.5 µM)
- Activity (Staphylococcus aureus [19]): Active
- MIC (Escherichia coli [9]): 1.87 µg/mL (≈ 8.42 µM)
- Activity (Escherichia coli [10]): Active
- MIC (Escherichia coli [11]): 1.87 µg/mL (≈ 8.42 µM)
- MIC (Staphylococcus aureus [12]): 2.5 µg/mL (≈ 11.3 µM)
- Time (Escherichia coli [20]): 3 h
- half-life [4]: 82.2 min
- Activity (Klebsiella pneumoniae [21]): Active
